The values that follow come from ChEMBL document CHEMBL4270646, “Novel antimalarial chloroquine- and primaquine-quinoxaline 1,4-di-N-oxide hybrids: Design, synthesis, Plasmodium life cycle stage profile, and preliminary toxicity studies” (Eur J Med Chem, 2018).

Series [1] has as its system Plasmodium falciparum. As to the kind of experiment: Antiplasmodial activity against chloroquine-sensitive Plasmodium falciparum 3D7 infected in human red blood cells assessed as reduction in parasite growth after 48 hrs by Hoechst 33342 staining based flow cytometric analysis. It is filed as functional, organism-based. The conditions noted are these: 3D7, 48 h. Put shortly:
(§1)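 Ring-stage cultures (>80% rings) at 1% parasitaemia in A+ human erythrocytes, 2% haematocrit. Medium RPMI 1640 with 10% A+ serum, 37°C, 5% CO2/5% O2. Compounds in DMSO at 1.56–100 µg/mL final, DMSO ≤1%. After 48 h, cells stained with Hoechst 33342 and 1×10^4 counted by flow cytometry. IC50 from logistic dose-response regression; three independent experiments in triplicate.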

For series [2], the system named is Plasmodium falciparum. Put plainly: Antiplasmodial activity against the multidrug-resistant Plasmodium falciparum […] infected in human red blood cells assessed as reduction in parasite growth after 48 hrs by Hoechst 33342 staining based flow cytometric analysis. It is filed as functional, organism-based. Put shortly:
as §1

The nature of series [3]: Cytotoxicity against human HepG2 cells assessed as reduction in cell viability after 48 hrs by MTT assay. Format: cell-based. The procedure, abridged:
(§2)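 Cells seeded at 2 × 10^5 per well and allowed 24 h at 37°C, 5% CO2 to form a monolayer. Dilutions added in triplicate and incubated 48 h. MTT (2 mg/mL) then added for 4 h, followed by DMSO for 20 min at room temperature. Absorbance read at 550 nm; DMSO diluent and untreated cells served as negative controls. CC50 derived from the curve.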

A short description of series [4]: Selectivity index, ratio of CC50 for human HepG2 cells to IC50 for multidrug-resistant Plasmodium falciparum […]. It is filed as toxicity. The conditions noted are these: read-out: Ratio CC50/IC50. The procedure, abridged: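 Selectivity index = HepG2 CC50 / FCR-3 IC50. CC50 from MTT assay after 48 h exposure, A550. IC50 from 48 h Hoechst 33342 flow-cytometry assay.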

The subject of series [5] is Plasmodium berghei. Put plainly: Antiplasmodial activity against GFP-harboring Plasmodium berghei sporozoites infected in human HepG2 cells assessed as reduction in parasite growth treated every 24 hrs by DAPI staining-based fluorescence microscopic analysis. Conditions: HepG2, 24 h. Format: functional, organism-based. The procedure, abridged:
(§3)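 Collagen-coated wells seeded with HepG2 (P. berghei), HepG2-CD81 (P. yoelii) or primary human hepatocytes (P. falciparum). Sporozoites added: 5×10^3 to 1×10^4 per well to the cell lines, 2.5×10^4 per well to hepatocytes. Compounds given at infection: top 10 µg/mL plus seven serial dilutions, renewed at 3 h and then every 24 h. Cultures grown 40 h (cell lines) or 8 days (hepatocytes) at 37°C. Methanol-fixed, HSP70 immunolabelled, DAPI counterstained. IC50 from logistic regression; triplicate.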

A short description of series [6]: Cytotoxicity against human HepG2 cells expressing CD81 assessed as reduction in cell viability after 48 hrs by MTT assay. Format: cell-based. The procedure, abridged: as §2
Series [7] can be described thus: Cytotoxicity against human primary hepatocytes assessed as reduction in cell viability after 48 hrs by MTT assay. It is filed as cell-based, Hepatocyte. The procedure, abridged: as §2
Series [8] is described as follows: Selectivity index, ratio of CC50 for human HepG2 cells to IC50 for GFP-expressing Plasmodium berghei sporozoites. It is filed as toxicity. Conditions: read-out: Ratio CC50/IC50. Put shortly:
(§4)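 Selectivity index = CC50 (matching cell) / IC50 (matching parasite). Cell–parasite pairs: HepG2-CD81 with P. yoelii, HepG2 with P. berghei, human hepatocytes with P. falciparum.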

For series [9], the system named is Plasmodium yoelii. Put plainly: Antiplasmodial activity against Plasmodium yoelii 17XNL sporozoites infected in BALB/c mouse assessed as parasite burden at 100 mg/kg, po measured at day 4 by […] (reference value: 0.06%). It is filed as functional. The procedure, abridged:
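BALB/c mice (6-8 weeks, 20-23 g), n=4 per hybrid group and n=5 per control. Dosed orally at 100 mg/kg (100 µL) on days -1, 0, +1 and +2. Vehicle was DMSO 100%; primaquine diphosphate given at 30 mg/kg daily. On day 0, 5 x 10^3 cryopreserved P. yoelii 17XNL sporozoites injected i.v. Parasitaemia read by Giemsa smear and SYBR Green flow cytometry. Groups compared by Kruskal-Wallis test.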

Series [10] deals with Plasmodium yoelii. Put plainly: Antiplasmodial activity against GFP-harboring Plasmodium yoelii sporozoites infected in human HepG2 cells expressing CD81 assessed as reduction in parasite growth at 10 ug/ml treated every 24 hrs by DAPI staining-based fluorescence microscopic analysis. Format: functional, organism-based. The procedure, abridged:
as §3

The subject of series [11] is Plasmodium falciparum. Put plainly: Antiplasmodial activity against GFP-harboring Plasmodium falciparum sporozoites infected in human primary hepatocytes assessed as reduction in parasite growth at 10 ug/ml treated every 24 hrs by DAPI staining-based fluorescence microscopic analysis. Format: functional, organism-based. Put shortly: as §3
Series [12] deals with Plasmodium falciparum. As to the kind of experiment: Antiplasmodial activity against GFP-harboring Plasmodium falciparum sporozoites infected in human primary hepatocytes assessed as reduction in parasite growth treated every 24 hrs by DAPI staining-based fluorescence microscopic analysis. Format: functional, organism-based. Put shortly: as §3
Series [13] can be described thus: Selectivity index, ratio of CC50 for human primary hepatocytes to IC50 for GFP-expressing Plasmodium falciparum sporozoites. Conditions: read-out: Ratio CC50/IC50. Format: toxicity. The procedure, abridged: as §4
In series [14] the test system is Plasmodium yoelii. Put plainly: Antiplasmodial activity against GFP-harboring Plasmodium yoelii sporozoites infected in human HepG2 cells expressing CD81 assessed as reduction in parasite growth treated every 24 hrs by DAPI staining-based fluorescence microscopic analysis. It is filed as functional, organism-based. Conditions: HepG2, 24 h. Put shortly:
as §3

Series [15] in a line: Selectivity index, ratio of CC50 for human HepG2 cells expressing CD81 to IC50 for GFP-expressing Plasmodium yoelii sporozoites. It is filed as toxicity. The conditions noted are these: read-out: Ratio CC50/IC50. Put shortly: as §4
For series [16], the system named is Plasmodium berghei. Put plainly: Antiplasmodial activity against GFP-harboring Plasmodium berghei sporozoites infected in human HepG2 cells assessed as reduction in parasite growth at 10 ug/ml treated every 24 hrs by DAPI staining-based fluorescence microscopic analysis. It is filed as functional, organism-based. The procedure, abridged: as §3

Active and inactive are the calls of the source. The rule behind the calls is not given here. A value given as a limit tells only on which side of the number the result lay.

Regarding `COc1cc(NC(C)CCCNC(=O)c2c(C)[n+]([O-])c3ccc(OC)cc3[n+]2[O-])c2ncccc2c1` (stereo unspecified), the IC50 came to 27 µM in the series with Plasmodium falciparum [1], 30.7 µM in the series with Plasmodium falciparum [2] and 14.1 µM in the series on Plasmodium berghei [5]. The CC50 at 48 h in series [3], in series [6] and in [7] was more than 204 µM each time. Moreover, the selectivity ratio is more than 6.63 in [4] and more than 14.5 in [8]. Besides, the Activity in the series with Plasmodium yoelii [9] is reported as 0.02%. For the same compound, the inhibition entry in the series on Plasmodium yoelii [10] and with Plasmodium falciparum [11] was “inactive” each time.

In the case of `COc1cc(NC(C)CCCNC(=O)c2c(C)[n+]([O-])c3cc(C)c(C)cc3[n+]2[O-])c2ncccc2c1` (stereo unspecified), the IC50 in the series on Plasmodium falciparum [1] was 30.8 µM; in the series on Plasmodium falciparum [2], 52.9 µM; in the series on Plasmodium berghei [5], 11.3 µM; in the series with Plasmodium falciparum [12] it was 8.11 µM. The CC50 at 48 h in [3], in [6] and in [7] was more than 202 µM each time. The selectivity ratio in series [4] was more than 3.82; in series [8] it was more than 17.8; in series [13], 20.2. For the same compound, in the series with Plasmodium yoelii [9], the Activity came out at 0.06%.

On to `COc1cc(NC(C)CCCNC(=O)c2c(C)[n+]([O-])c3ccc(C)cc3[n+]2[O-])c2ncccc2c1` (stereo unspecified), for which the IC50 turned out to be 44.9 µM with Plasmodium falciparum [1]; 50.6 µM in the series on Plasmodium falciparum [2]; 14 µM in the series with Plasmodium yoelii [14]; 6.34 µM in the series with Plasmodium berghei [5]; 7.21 µM in the series on Plasmodium falciparum [12]. The CC50 at 48 h in [3] is 110 µM; in series [6] it was more than 207 µM; in series [7] it was more than 207 µM. The selectivity ratio in series [4] turned out to be 2.17; in [15] it was 14.7; in series [8], 17.3; in [13], 28.6. Moreover, in the series on Plasmodium yoelii [9], the Activity turned out to be 0.03%.

`COc1ccc2c(c1)[n+]([O-])c(C(=O)NCCNc1ccnc3cc(Cl)ccc13)c(C)[n+]2[O-]`: the IC50 was 2.11 µM with Plasmodium falciparum [1] and 2.07 µM in the series with Plasmodium falciparum [2]. Also, in series [3], the CC50 at 48 h stood at 92.7 µM. For the same compound, the selectivity ratio in series [4] was determined as 44.8.

Turning to `Cc1cc2c(cc1C)[n+]([O-])c(C(=O)NCCNc1ccnc3cc(Cl)ccc13)c(C)[n+]2[O-]`, the IC50 came to 0.68 µM in the series on Plasmodium falciparum [1] and 0.9 µM in the series on Plasmodium falciparum [2]. In series [3], the CC50 at 48 h turned out to be 64.5 µM. Moreover, in [4], the selectivity ratio turned out to be 71.7. The inhibition result in the series on Plasmodium yoelii [10], in the series with Plasmodium berghei [16] and with Plasmodium falciparum [11] was “inactive” throughout.
